How the values were obtained:
Format in all cases: functional
[1] = system: Rattus norvegicus; test: Amount of glucose in obese Zucker rats after 2 weeks of treatment at a dose of 100 mg/kg/day
Summary of the method: (§1)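 Female Zucker fatty rats [Crl:(Zuc)-faBR], 10–12 weeks old (400–500 g), gavaged daily with vehicle (20% EtOH/80% PEG-200, 0.25% of body weight) or compound. After a 6-h fast, blood glucose was read by glucometer from tail-prick blood of unanesthetized rats before dosing and after 1 and 2 weeks. Values are mean ± SEM.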

[2] = system: Rattus norvegicus; test: Amount of insulin in obese Zucker rats after 2 weeks of treatment at a dose of 100 mg/kg/day
Summary of the method: (§2)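 Female obese Zucker rats [Crl:(Zuc)-faBR], 400–500 g, given daily oral gavage in 20% EtOH/80% PEG-200 for up to 14 days. After a 6-h fast, serum was collected pretreatment and at day 7 (orbital bleed) and day 14 (cardiac puncture) and stored at -80 °C. Insulin was measured by ELISA. Values are mean ± SEM.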

[3] = system: Rattus norvegicus; test: Amount of non-HDL-cholesterol in obese Zucker rats at pre-treatment at a dose of 0 mg/kg/day
Summary of the method: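 Female obese Zucker fatty rats [Crl:(Zuc)-faBR], 10–12 weeks old (400–500 g), on chow. Compound in 20% EtOH/80% PEG-200 (v/v) given by daily oral gavage. After a 6-h fast, serum was taken before dosing and at 7 days (orbital plexus), and at 14 days (cardiac puncture). Lipoprotein cholesterol came from Superose 6HR gel-filtration profiles × serum total cholesterol. Mean ± SEM.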

[4] = system: Rattus norvegicus; test: Amount of insulin in obese Zucker rats at pre-treatment at a dose of 0 mg/kg/day; summary of the method: as §2
[5] = system: Rattus norvegicus; test: Amount of insulin in obese Zucker rats at pre-treatment at a dose of 30 mg/kg/day; summary of the method: as §2
[6] = system: Rattus norvegicus; test: Amount of insulin in obese Zucker rats at pre-treatment at a dose of 100 mg/kg/day; summary of the method: as §2
[7] = system: Rattus norvegicus; test: Amount of triglycerides in obese Zucker rats after 1 week of treatment at a dose of 30 mg/kg/day
Summary of the method: (§3)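 Female Zucker fatty rats [Crl:(Zuc)-faBR], 10–12 weeks old (400–500 g), dosed once daily by oral gavage in 20% EtOH/80% PEG-200 for up to 14 days. After a 6-h fast, serum was taken pre-dose, at day 7 (orbital venous plexus, O2/CO2 anaesthesia) and at day 14 (cardiac puncture), stored at −80 °C, and assayed on a Hitachi 912 automatic analyzer. Mean ± SEM.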

[8] = system: Rattus norvegicus; test: Amount of triglycerides in obese Zucker rats after 2 weeks of treatment at a dose of 100 mg/kg/day; summary of the method: as §3
[9] = system: Rattus norvegicus; test: Amount of HDL-cholesterol in obese Zucker rats after 2 weeks of treatment at a dose of 10 mg/kg/day
Summary of the method: (§4)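 Female Zucker fatty rats [Crl:(Zuc)-faBR], 10–12 weeks old (400–500 g), dosed once daily by oral gavage in 20% EtOH/80% PEG-200 (dose volume 0.25% of body weight). Rats were fasted 6 h and bled before dosing and at day 7 (orbital plexus), and at day 14 (cardiac puncture). Serum cholesterol fractions came from Superose 6 gel-filtration lipoprotein profiles (% peak area × serum total cholesterol). Values are mean ± SEM.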

[10] = system: Rattus norvegicus; test: Amount of HDL-cholesterol in obese Zucker rats after 2 weeks of treatment at a dose of 30 mg/kg/day; summary of the method: as §4
[11] = system: Rattus norvegicus; test: Amount of non-HDL-cholesterol in obese Zucker rats after 1 week of treatment at a dose of 3 mg/kg/day; summary of the method: as §4
[12] = system: Rattus norvegicus; test: Amount of HDL-cholesterol in obese Zucker rats after 2 weeks of treatment at a dose of 100 mg/kg/day; summary of the method: as §4
[13] = system: Rattus norvegicus; test: Amount of nonesterified fatty acids in obese Zucker rats at pre-treatment at a dose of 100 mg/kg/day; summary of the method: as §3
[14] = system: Rattus norvegicus; test: Amount of non-HDL-cholesterol in obese Zucker rats after 1 week of treatment at a dose of 0 mg/kg/day; summary of the method: as §4
[15] = system: Rattus norvegicus; test: Amount of non-HDL-cholesterol in obese Zucker rats after 2 weeks of treatment at a dose of 0 mg/kg/day; summary of the method: as §4
[16] = system: Rattus norvegicus; test: Percent decrease in triglycerides in obese Zucker rats after 1 week of treatment at a dose of 30 mg/kg/day; design: scale not given: the % may be the effect or the level left
Summary of the method: (§5)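 Female Zucker fatty rats [Crl:(Zuc)-faBR], 10–12 weeks, 400–500 g, acclimated 7 days on chow. Compound or vehicle (20% EtOH/80% PEG-200) given by daily oral gavage for 2 weeks, 0–100 mg/kg/day. After a 6 h fast, blood was taken before dosing, at 1 wk and at 2 wk. Serum lipids, NEFA and insulin (ELISA) were measured; glucose by glucometer. HDL/non-HDL-C came from Superose 6 gel-filtration profiles. Values are % change from pretreatment, mean ± SEM.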

[17] = system: Rattus norvegicus; test: Percent increase in HDL-cholesterol in obese Zucker rats after 1 week of treatment at a dose of 100 mg/kg/day; summary of the method: as §5
[18] = system: Rattus norvegicus; test: Percent increase in HDL-cholesterol in obese Zucker rats after 2 weeks of treatment at a dose of 30 mg/kg/day; summary of the method: as §5
[19] = system: Rattus norvegicus; test: Percentage change of HDL cholesterol levels in obese female Zucker rats after 1 week of pre-treatment at a dose of 100 mg/kg/day
Summary of the method: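 Obese female Zucker fatty rats were gavaged once daily with 30 or 100 mg/kg/day in 20% EtOH/80% PEG-200 for 2 weeks. Sera were collected after a 6 h fast, before dosing, at 1 week (orbital plexus) and at 2 weeks (cardiac puncture). HDL-C was total cholesterol multiplied by HDL area fraction from gel-filtration lipoprotein profiles. Reported as % change from pretreatment ± SEM.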

[20] = system: Rattus norvegicus; test: Amount of nonesterified fatty acids in obese Zucker rats after 1 week of treatment at a dose of 0 mg/kg/day; summary of the method: as §3
[21] = system: Rattus norvegicus; test: Percent decrease in triglycerides in obese Zucker rats after 2 weeks of treatment at a dose of 100 mg/kg/day; design: scale not given: the % may be the effect or the level left; summary of the method: as §5
[22] = system: Rattus norvegicus; test: Amount of nonesterified fatty acids in obese Zucker rats after 1 week of treatment at a dose of 100 mg/kg/day; summary of the method: as §3
[23] = system: Rattus norvegicus; test: Amount of HDL-cholesterol in obese Zucker rats after 1 week of treatment at a dose of 3 mg/kg/day; summary of the method: as §4
[24] = system: Rattus norvegicus; test: Amount of triglycerides in obese Zucker rats after 2 weeks of treatment at a dose of 30 mg/kg/day; summary of the method: as §3
[25] = system: Rattus norvegicus; test: Amount of HDL-cholesterol in obese Zucker rats at pre-treatment at a dose of 30 mg/kg/day; summary of the method: as §4
[26] = system: Rattus norvegicus; test: Amount of glucose in obese Zucker rats after 1 week of treatment at a dose of 0 mg/kg/day; summary of the method: as §1
[27] = system: Rattus norvegicus; test: Amount of glucose in obese Zucker rats after 1 week of treatment at a dose of 3 mg/kg/day; summary of the method: as §1
[28] = system: Rattus norvegicus; test: Amount of glucose in obese Zucker rats after 2 weeks of treatment at a dose of 30 mg/kg/day; summary of the method: as §1
[29] = system: Rattus norvegicus; test: Amount of glucose in obese Zucker rats at pre-treatment at a dose of 0 mg/kg/day; summary of the method: as §1

Compound | Activity [1] [mg/dL] | Activity [2] [ng/mL] | Activity [3] [mg/dL] | Activity [4] [ng/mL] | Activity [5] [ng/mL] | Activity [6] [ng/mL] | Activity [7] [mg/dL] | Activity [8] [mg/dL] | Activity [9] [mg/dL] | Activity [10] [mg/dL] | Activity [11] [mg/dL] | Activity [12] [mg/dL] | Activity [13] [mg/dL] | Activity [14] [mg/dL] | Activity [15] [mg/dL] | Activity [16] [%] | Activity [17] [%] | Activity [18] [%] | Change [19] [%] | Activity [20] [mg/dL] | also measured
CC(C)(CCCCC(=O)CCCCC(C)(C)C(=O)O)C(=O)O | 122 | 9.5 | 40 | 9.8 | 7.7 | 8.1 | 826 | 440 | 39 | 50 | 24 | 68 | 1.2 | 43 | 29 | -33 | 74 | 47 | 54 | 1.5 | Activity [21]: -54%; Activity [22]: 0.81 mg/dL; Activity [23]: 36 mg/dL; Activity [24]: 962 mg/dL; Activity [25]: 34 mg/dL; Activity [26]: 124 mg/dL; Activity [27]: 99 mg/dL; Activity [28]: 118 mg/dL; Activity [29]: 134 mg/dL
CC(C)(CCCCCC(=O)CCCCCC(C)(C)C(=O)O)C(=O)O | 105 | 6 | 20 | 9.1 | 9.8 | 11.9 | 213 | 78 | 138 | 208 | 23 | 141 | 1.4 | 29 | 28 | -78 | 51 | 235 | 72 | 1.3 | Activity [21]: -92%; Activity [22]: 0.98 mg/dL; Activity [23]: 75 mg/dL; Activity [24]: 475 mg/dL; Activity [25]: 62 mg/dL; Activity [26]: 123 mg/dL; Activity [27]: 117 mg/dL; Activity [28]: 130 mg/dL; Activity [29]: 129 mg/dL
CC(C)(CO)CCCCC(=O)CCCCC(C)(C)CO | 118 | 11 | 25 | 9.1 | 9.3 | 9.6 | 726 | 702 | 53 | 61 | 25 | 79 | 1.4 | 36 | 30 | -27 | 73 | 42 | 111 | 1.3 | Activity [21]: -33%; Activity [22]: 0.98 mg/dL; Activity [23]: 43 mg/dL; Activity [24]: 985 mg/dL; Activity [25]: 43 mg/dL; Activity [26]: 118 mg/dL; Activity [27]: 106 mg/dL; Activity [28]: 120 mg/dL; Activity [29]: 125 mg/dL

— ChEMBL document CHEMBL1137992, “Long hydrocarbon chain keto diols and diacids that favorably alter lipid disorders in vivo” (J Med Chem, 2004)
